Experimental data pooled from the literature.
Each line is one published result; the experiments were not run side by side. pEC50, pIC50: −log10 of the molar value.
Cell line: MCF7
Observed: cell growth or viability

C[C@@H]1CC[C@@H]([C@](O)(CNCc2ccc(F)cc2)COCc2ccc(F)cc2)[C@H](OCc2ccc(F)cc2)C1 — inhibition (MTT; 10 µM, 72 h): 93.7%
CC(=O)Nc1ccc(Oc2nnc(-c3ccc(Cl)cc3)c3ccccc23)cc1 — viability (MTT; 5 µM, 24 h): 3.72%
Cc1ccc(-c2cc(-c3ccc(N(C)C)cc3)c3c(=O)[nH]c(=O)[nH]c3n2)cc1 — pIC50 (MTT; 48 h): 5.00
CC(=NNC(N)=S)c1ccc(Nc2nnc(-c3ccc(Cl)cc3)c3ccccc23)cc1 — viability (MTT; 5 µM, 24 h): 9.07%
Cc1nc(Nc2ccc3c(c2)/C(=C/c2ccccc2C)C(=O)N3C)c2ccccc2n1 — pIC50 (MTT): 4.67
CC(=O)c1c(C)c2cnc(Nc3ccc(N4CCNCC4)cn3)nc2n(C2CCCC2)c1=O — pEC50 (5 days): 7.42
CC(=NNC(=O)c1ccncc1)c1ccc(Nc2nnc(-c3ccc(Cl)cc3)c3ccccc23)cc1 — viability (MTT; 2.5 µM, 24 h): 5.58%
COc1ccc(COC[C@@](O)(CNCc2ccc(F)cc2)[C@@H]2CC[C@@H](C)C[C@H]2OCc2ccc(OC)cc2)cc1 — inhibition (MTT; 10 µM, 72 h): 94.5%
Cc1ccc(-c2cc(-c3ccc(Cl)cc3)c3c(=O)[nH]c(=O)[nH]c3n2)cc1 — pIC50 (MTT; 48 h): 5.01
CCOC(=O)c1nn(-c2cccc(Cl)c2)/c(=N/N=C(\C)c2ccc(NC(=O)c3ccccc3)cc2)s1 — viability (MTT; 1.25 µM): 2.59%
COc1ccc(-c2cc(-c3ccc(Br)cc3)c3c(=O)n(C)c(=O)n(C)c3n2)cc1 — pIC50 (MTT; 48 h): 4.53
CC(=O)Nc1ccc(/C(C)=N/N=c2\sc(C(C)=O)nn2-c2ccc(C)cc2)cc1 — viability (MTT; 2.5 µM): 34.6%
C[C@@H]1CC[C@@H]([C@@](O)(CNCc2cccc3ccccc23)COCc2ccccc2)[C@H](OCc2ccccc2)C1 — inhibition (MTT; 10 µM, 72 h): 82.9%
CC(=O)c1nn(-c2ccccc2Cl)/c(=N/N=C(\C)c2ccc(NC(=O)c3ccccc3)cc2)s1 — viability (MTT; 78 nM): 47.5%
Cc1nc(NC(=O)N2CCC[C@H]2C(N)=O)sc1-c1ccnc(C(C)(C)C(F)(F)F)c1 — pEC50 (5 days): 6.75
CC(=O)c1nn(-c2ccc(C)cc2)/c(=N/N=C(\C)c2ccc(NC(=O)c3ccccc3)cc2)s1 — viability (MTT; 5 µM): 6.47%
O=C1CC[C@H](N2Cc3cc(N4CCN(CC5CCN(c6ccc([C@@H]7c8ccc(O)cc8CC[C@@H]7c7ccccc7)cc6)CC5)CC4)ccc3C2=O)C(=O)N1 — GI50 (ATP luminescence; 5 days): 0.0033 µM
O=C(Nc1ccc(Oc2nnc(-c3ccc(Cl)cc3)c3ccccc23)cc1)c1cccc([N+](=O)[O-])c1 — cell death (MTT; 5 µM): 92.1%
COc1cc2ncnc(Nc3ccc4c(c3)/C(=C/c3ccccc3)C(=O)N4)c2cc1OC — pIC50 (MTT): 4.73
CC(=NNC(=O)c1cccnc1)c1ccc(Nc2nnc(-c3ccc(Cl)cc3)c3ccccc23)cc1 — viability (MTT; 0.312 µM, 24 h): 100%
COc1ccc(-c2cc(-c3cc(OC)ccc3OC)c3c(=O)[nH]c(=O)[nH]c3n2)cc1 — pIC50 (MTT; 48 h): 4.84
C[C@@H]1CC[C@@H]([C@](O)(CNCc2ccccc2)COCc2ccc(F)cc2)[C@H](OCc2ccc(F)cc2)C1 — inhibition (MTT; 10 µM, 72 h): 95.7%
COc1cccc2c1C(=O)c1c(O)c3c(c(O)c1C2=O)C[C@@](O)(C(=O)CO)C[C@@H]3O[C@H]1C[C@H](N)[C@H](O)[C@H](C)O1 — inhibition (MTT; 100 µM, 48 h): 96.8%
C[C@@H]1CC[C@@H]([C@@](O)(CNCc2ccccc2)COCc2ccccc2)[C@H](OCc2ccccc2)C1 — inhibition (MTT; 10 µM, 72 h): 94.8%
COc1ccc(-c2cc(-c3ccc(C)cc3)nc3c2c(=O)n(C)c(=O)n3C)cc1OC — pIC50 (MTT; 48 h): 4.53
C[C@@H]1CC[C@@H]([C@](C)(O)CNCc2ccccc2)[C@H](OCc2ccccc2)C1 — inhibition (MTT; 30 µM, 72 h): 98%
COC(=O)COc1c(Cc2cc(C(C)(C)CC(C)(C)C)cc(-n3nc4ccccc4n3)c2OCC(=O)OC)cc(C(C)(C)CC(C)(C)C)cc1-n1nc2ccccc2n1 — GI50 (MTT): 3.18 µM
C[C@@H]1CC[C@@H]([C@](C)(O)CNCc2cccc3ccccc23)[C@H](OCc2ccccc2)C1 — inhibition (MTT; 10 µM, 72 h): 61.5%
CC(=NNC(=O)c1ccccc1O)c1ccc(Nc2nnc(-c3ccc(Cl)cc3)c3ccccc23)cc1 — viability (MTT; 0.312 µM, 24 h): 99.3%
Cc1ccc(-c2cc(-c3ccc(Cl)c(F)c3)c3c(=O)[nH]c(=O)[nH]c3n2)cc1 — pIC50 (MTT; 48 h): 4.84
CO[C@H]1C[C@@H]2CC[C@@H](C)[C@@](O)(O2)C(=O)C(=O)N2CCCC[C@H]2C(=O)O[C@H]([C@H](C)C[C@@H]2CC[C@@H](OCCO)[C@H](OC)C2)CC(=O)[C@H](C)/C=C(\C)[C@@H](O)[C@@H](OC)C(=O)[C@H](C)C[C@H](C)/C=C/C=C/C=C/1C — pEC50 (5 days): 8.85
